For data set [1], the system named is MCF7. As to the kind of experiment: Cytotoxicity against human MCF7 cells assessed as cell death at 100 uM after 18 hrs by propidium iodide staining-based FACS flow cytometric analysis. It counts as functional.
The subject of data set [2] is A549. As to the kind of experiment: Cytotoxicity against human A549 cells assessed as cell death at 100 uM after 18 hrs by propidium iodide staining-based FACS flow cytometric analysis. It counts as functional. In general terms: A flow cytometer gives signals particle by particle.
Data set [3] relates to MCF7. As to the kind of experiment: Cell cycle arrest in human MCF7 cells assessed as accumulation at S phase at 100 uM after 18 hrs by propidium iodide staining-based FACS flow cytometric analysis (reference value: 12.6%). The data set is classed as functional.
The test system of data set [4] is MCF7. The data set is described as follows: Cell cycle arrest in human MCF7 cells assessed as accumulation at G2 phase at 100 uM after 18 hrs by propidium iodide staining-based FACS flow cytometric analysis (reference value: 14.7%). It counts as functional.
For data set [5], the system named is MCF7. As to the kind of experiment: Cell cycle arrest in human MCF7 cells assessed as accumulation at G1 phase at 100 uM after 18 hrs by propidium iodide staining-based FACS flow cytometric analysis (reference value: 67.6%). It counts as functional.
In data set [6] the test system is A549. As to the kind of experiment: Cell cycle arrest in human A549 cells assessed as accumulation at S phase at 100 uM after 18 hrs by propidium iodide staining-based FACS flow cytometric analysis (reference value: 17.8%). It counts as functional.
Data set [7] concerns A549. As to the kind of experiment: Cell cycle arrest in human A549 cells assessed as accumulation at G2 phase at 100 uM after 18 hrs by propidium iodide staining-based FACS flow cytometric analysis (reference value: 19.4%). The data set is classed as functional.
Data set [8] has as its system A549. The data set is described as follows: Cell cycle arrest in human A549 cells assessed as accumulation at G1 phase at 100 uM after 18 hrs by propidium iodide staining-based FACS flow cytometric analysis (reference value: 62.3%). It counts as functional.
For data set [9], the system named is MCF7. As to the kind of experiment: Cytotoxicity against human MCF7 cells at 50 uM by LDH assay. It counts as functional, cell-based.
The subject of data set [10] is MCF7. As to the kind of experiment: Effect on alpha-tubulin acetylation in human MCF7 cells at 50 uM after 6 to 18 hrs by Western blotting analysis. The data set is classed as functional, cell-based. An outline of the steps:
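MCF-7 cells seeded 24 h ahead, treated for 6 or 18 h, then lysed in M-PER. Lysates run on SDS-PAGE, transferred to nitrocellulose and probed with mouse monoclonal anti-acetylated α-tubulin and anti-total α-tubulin. Detection with peroxidase anti-mouse secondary and ECL Plus.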
(Immunoblotting shows a protein as a band on a membrane.)

Data set [11] has as its target T1, NAD-dependent protein deacetylase sirtuin-1 (Homo sapiens) (UniProt Q96EB6).
T1 sequence (whole entry): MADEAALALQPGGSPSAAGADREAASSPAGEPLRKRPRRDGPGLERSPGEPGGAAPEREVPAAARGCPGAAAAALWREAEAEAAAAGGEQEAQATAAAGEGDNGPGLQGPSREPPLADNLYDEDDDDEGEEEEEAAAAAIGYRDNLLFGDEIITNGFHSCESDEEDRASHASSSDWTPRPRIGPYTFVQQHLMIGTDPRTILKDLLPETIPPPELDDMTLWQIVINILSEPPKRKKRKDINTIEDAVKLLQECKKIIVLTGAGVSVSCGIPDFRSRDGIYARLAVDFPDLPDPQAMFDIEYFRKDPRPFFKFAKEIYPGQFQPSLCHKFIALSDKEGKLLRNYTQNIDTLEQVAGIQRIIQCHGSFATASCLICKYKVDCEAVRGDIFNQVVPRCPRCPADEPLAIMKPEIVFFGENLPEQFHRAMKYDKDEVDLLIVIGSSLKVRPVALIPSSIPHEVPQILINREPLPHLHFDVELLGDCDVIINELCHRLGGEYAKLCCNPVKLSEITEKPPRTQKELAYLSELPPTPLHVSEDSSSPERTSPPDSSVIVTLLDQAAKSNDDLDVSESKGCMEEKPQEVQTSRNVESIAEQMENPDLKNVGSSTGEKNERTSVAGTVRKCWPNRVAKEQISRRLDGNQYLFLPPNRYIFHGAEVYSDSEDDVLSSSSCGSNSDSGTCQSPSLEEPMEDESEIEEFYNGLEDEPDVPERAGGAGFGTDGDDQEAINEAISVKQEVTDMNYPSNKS
The data set is described as follows: Inhibition of SIRT1 in etoposide-induced human MCF7 cells assessed as increase in p53 acetylation at Lys382 at 50 uM after 5 hrs by Western blotting analysis. The data set is classed as cell-based. An outline of the steps: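 MCF-7 cells seeded 24 h ahead, then given 50 μM compound and 100 μM etoposide together for 5 h before harvest. Acetylated p53 detected by Western blot; run once per compound.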

Data set [12] has as its system A549. The data set is described as follows: Growth inhibition of human A549 cells at >= 50 uM after 48 hrs by sulforhodamine B assay. The data set is classed as functional, cell-based. A general note: In SRB staining, fixed cells bind dye roughly in proportion to their protein.
Data set [13] in a line: Cytotoxicity against human ARPE19 cells at 20 uM by LDH assay. To be noted: arpe-19, 20 µM. It counts as cell-based.
The nature of data set [14]: Cytotoxicity against human SH-SY5Y cells at 20 uM by LDH assay. The data set is classed as cell-based.
The target of data set [15] is T1, NAD-dependent protein deacetylase sirtuin-1 (Homo sapiens). As to the kind of experiment: Inhibition of SIRT1 in etoposide-induced human SH-SY5Y cells assessed as increase in p53 acetylation at Lys382 at 20 uM after 5 hrs by Western blotting analysis. It counts as cell-based. The method, boiled down: (§1)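 ARPE-19 or SH-SY5Y cells seeded 24 h ahead, then given 20 μM compound and 100 μM etoposide together for 5 h before harvest. Acetylated p53 detected by Western blot. Mean ± SEM of 2 independent experiments.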

Data set [16] has the same target. The data set is described as follows: Inhibition of SIRT1 in etoposide-induced human ARPE19 cells assessed as increase in p53 acetylation at Lys382 at 20 uM after 5 hrs by Western blotting analysis. The data set is classed as cell-based. An outline of the steps: as §1
Data set [17] deals with T2, NAD-dependent protein deacetylase sirtuin-2 (Homo sapiens, UniProt Q8IXJ6).
T2 sequence (Q8IXJ6 whole entry): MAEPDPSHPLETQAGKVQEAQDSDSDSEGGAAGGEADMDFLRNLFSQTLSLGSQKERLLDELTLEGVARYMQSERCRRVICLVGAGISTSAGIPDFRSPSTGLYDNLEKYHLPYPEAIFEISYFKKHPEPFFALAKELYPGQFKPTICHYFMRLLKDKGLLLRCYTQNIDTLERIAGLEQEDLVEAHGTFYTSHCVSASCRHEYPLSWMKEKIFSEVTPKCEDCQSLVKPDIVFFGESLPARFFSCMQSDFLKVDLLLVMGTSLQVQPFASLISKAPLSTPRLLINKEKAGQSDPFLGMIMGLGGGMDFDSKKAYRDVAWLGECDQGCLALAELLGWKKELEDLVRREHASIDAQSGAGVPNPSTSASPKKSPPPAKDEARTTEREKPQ
As to the kind of experiment: Inhibition of human recombinant GST-tagged SIRT2 using KI179 as substrate preincubated for 5 mins followed by enzyme addition measured after 1 hr by fluorescence assay. The method, boiled down:
(§2)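 Fluor de Lys deacetylation assay. […] Mix preincubated 5 min at room temperature, started with enzyme, run 1 h at 37°C. Developer with 2 mM nicotinamide then added for 45 min at 37°C before fluorescence reading.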

The target in data set [18] is T3, NAD-dependent protein deacetylase sirtuin-1 (Homo sapiens, UniProt Q96EB6).
T3 sequence (Q96EB6 whole entry): T1 sequence (whole entry)
As to the kind of experiment: Inhibition of human recombinant GST-tagged SIRT1 using KI177 as substrate preincubated for 5 mins followed by enzyme addition measured after 1 hr by fluorescence assay. An outline of the steps:
as §2

The target of data set [19] is T4, NAD-dependent protein deacetylase sirtuin-2 (Homo sapiens) (UniProt Q8IXJ6).
T4 sequence (whole entry): T2 sequence (Q8IXJ6 whole entry)
As to the kind of experiment: Inhibition of human recombinant GST-tagged SIRT2 using KI179 as substrate at 50 uM preincubated for 5 mins followed by enzyme addition measured after 1 hr by fluorescence assay relative to control. The method, boiled down:
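Recombinant GST-SIRT2, Fluor de Lys assay in SIRT assay buffer. Acetylated peptide KI179 at 0.7 Km (Km 198 µM) and NAD+ at 0.9 Km (reported Km 547 µM). Buffer, substrate, NAD+ and compound in DMSO preincubated 5 min at room temperature. Enzyme added to start; 1 h at 37 °C. Developer with 2 mM nicotinamide added; 45 min at 37 °C; fluorescence read. Mean ± SD, ≥3 experiments.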

Data set [20] has as its target T1, NAD-dependent protein deacetylase sirtuin-1 (Homo sapiens). To be noted: at 50 µM.
Data set [21] has as its system MCF7. As to the kind of experiment: Growth inhibition of human MCF7 cells at >= 50 uM after 72 hrs by sulforhodamine B assay.
For data set [22], the system named is A549. As to the kind of experiment: Growth inhibition of human A549 cells up to 200 uM after 48 hrs by sulforhodamine B assay. It counts as functional, cell-based.
Data set [23] has as its target T5, NAD-dependent protein deacetylase sirtuin-3, mitochondrial (Homo sapiens, UniProt Q9NTG7).
T5 sequence (Q9NTG7 whole entry): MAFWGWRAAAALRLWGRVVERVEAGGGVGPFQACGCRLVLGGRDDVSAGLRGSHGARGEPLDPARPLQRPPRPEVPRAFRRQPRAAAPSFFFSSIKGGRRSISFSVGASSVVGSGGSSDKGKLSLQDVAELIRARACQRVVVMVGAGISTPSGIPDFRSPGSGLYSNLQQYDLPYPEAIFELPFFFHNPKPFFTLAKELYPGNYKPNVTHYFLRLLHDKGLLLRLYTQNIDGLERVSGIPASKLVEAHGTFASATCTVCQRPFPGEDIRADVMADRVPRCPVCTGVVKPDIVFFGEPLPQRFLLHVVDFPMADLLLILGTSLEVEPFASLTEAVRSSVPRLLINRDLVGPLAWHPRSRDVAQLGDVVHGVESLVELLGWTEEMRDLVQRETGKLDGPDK
As to the kind of experiment: Inhibition of human recombinant His-tagged SIRT3 using KI179 as substrate preincubated for 5 mins followed by enzyme addition measured after 1 hr by fluorescence assay.

The target of data set [24] is T6, NAD-dependent protein deacetylase sirtuin-3, mitochondrial (Homo sapiens) (UniProt Q9NTG7).
T6 sequence (whole entry): T5 sequence (Q9NTG7 whole entry)
To be noted: at 50 µM.

Data set [25] relates to MCF7. As to the kind of experiment: Growth inhibition of human MCF7 cells up to 200 uM after 72 hrs by sulforhodamine B assay.

The source made the active and inactive calls. The calls are words filed in the database; no cut-off is given here.

As to `COc1ccc2[nH]cc(CCNC(=O)[C@H](CCCCNC(C)=S)NC(=O)OCc3ccccc3)c2c1`, the result in data set [1], in data set [2], in data set [9] and in [10] was inactive. Also, the Activity in [3] is recorded as 5.7%; in data set [4] it was 13.2%; in data set [5], 77.4%; in data set [6] it was 3%; in data set [7] it was 9.9%; in data set [8] it was 85.7%. Moreover, the Activity entry in data set [13] and in data set [14] was “Non-toxic” each time. Besides, the inhibition result in data set [11], in data set [15] and in data set [16] was “Active” each time. Besides, the “growth inhibition (GI)” value in [12] and in [21] was “Active” each time. Besides, the IC50 in data set [17] is 25.8 µM; in data set [18], 5.98 µM. The figures for the inhibition in data set [19] and in data set [20] were 66% and 88%, respectively.
For `CC(=S)NCCCC[C@H](NC(=O)[C@@H]1C[C@@H](O)CN1C(=O)OCc1ccccc1)C(=O)NCC(=O)c1ccccc1`, the outcome in [9] and in data set [10] was inactive. Further, the inhibition entry in data set [11], in [15] and in [16] was “Active” in each case. Further, the “growth inhibition (GI)” value in data set [22] and in data set [25] was “inactive” in each case. Further, the Activity entry in data set [13] and in [14] was “Non-toxic” throughout. The IC50 in [23] came to 3.89 µM; in data set [17], 1.8 µM; in [18], 0.24 µM. In addition, the inhibition was determined as 96% in [19], 90% in [24] and 99% in data set [20].

In general, inhibition refers to the percentage by which the read-out fell short of the control. By IC50 is commonly meant the midpoint of a concentration-inhibition curve.
